Holding throughout (type): functional
Assay [1] is described as follows: In vitro percent inhibition of ConA induced T-cell proliferation at the dose 1 ug/mL. In outline:
(§1)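 Spleen cells sieved to single-cell suspension, red cells lysed with 0.16 M NH4Cl-Tris, washed, in RPMI-1640 + 10% FBS; seeded at 2.5×10^6/mL, stimulated with ConA 0.5 µg/mL, drug final 1, 10 or 100 µg/mL, triplicates; 72 h at 37 °C, [3H]thymidine 0.5 µCi for final 16 h; cpm counted; %inhibition = (control − drug)/control.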

A short description of assay [2]: In vitro percent inhibition of ConA induced T-cell proliferation at the dose 10 ug/mL. In outline:
as §1

Assay [3] can be described thus: In vitro percent inhibition of ConA induced T-cell proliferation at the dose 100 ug/mL. In short, it runs like this:
as §1

A short description of assay [4]: In vitro percent inhibition of LPS induced B-cell proliferation at the dose 1 ug/mL. In short, it runs like this: (§2)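 Splenocyte single-cell suspension (red cells lysed, 0.16 M NH4Cl-Tris), RPMI-1640 + 10% FBS, 2.5×10^6/mL; LPS 10 µg/mL stimulation with drug at final 1, 10 or 100 µg/mL, triplicate wells; cultured 72 h, 37 °C, [3H]thymidine pulse 0.5 µCi last 16 h, β-counting; %inhibition = (control mean − drug mean)/control mean.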

Assay [5] in a line: In vitro percent inhibition of LPS induced B-cell proliferation at the dose 10 ug/mL. In outline: as §2
Assay [6] is described as follows: In vitro percent inhibition of LPS induced B-cell proliferation at the dose 100 ug/mL. In short, it runs like this:
as §2

Assay [7] deals with T1, Tumor necrosis factor (Mus musculus) (UniProt P06804).
T1 sequence (whole entry): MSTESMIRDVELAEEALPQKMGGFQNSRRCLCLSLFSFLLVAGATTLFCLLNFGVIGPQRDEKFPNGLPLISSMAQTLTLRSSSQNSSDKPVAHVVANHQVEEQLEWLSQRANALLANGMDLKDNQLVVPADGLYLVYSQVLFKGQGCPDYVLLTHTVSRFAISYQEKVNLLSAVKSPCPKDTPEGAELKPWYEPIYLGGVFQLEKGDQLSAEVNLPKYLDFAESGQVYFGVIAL
In words: In vitro percent inhibition of tumor necrosis factor, alpha secreted by macrophage at the dose 1 ug/mL. In short, it runs like this:
(§3)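 RAW264.7 macrophages in RPMI 1640 with 10% FCS, 2 mM glutamine, gentamycin; seeded 2×10^5/mL, grown ~3 days to confluence at 37 °C, 5% CO2; LPS 10 µg/mL plus drug at final 1, 10 or 100 µg/mL for 24 h; supernatant TNF-α by ELISA; %inhibition = (control mean − drug mean)/control mean.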

The target in assay [8] is T1, Tumor necrosis factor (Mus musculus). Briefly: In vitro percent inhibition of tumor necrosis factor, alpha secreted by macrophage at the dose 10 ug/mL. In short, it runs like this:
as §3

Assay [9] shares this target. In words: In vitro percent inhibition of tumor necrosis factor, alpha secreted by macrophage at the dose 100 ug/mL. In outline:
as §3

Molecules are shown by their SMILES.

As a reminder, the inhibition is the drop in the measured response relative to a control, in per cent. For `Cc1ccc2ncc(C(=O)N(C)c3ccccc3)c(O)c2c1`, the inhibition at 1 µg/mL in [1] is -59.3%. In assay [2], the inhibition at 10 µg/mL was -20%. For the same molecule, the inhibition at 100 µg/mL in assay [3] is -1.7%.
Turning to `CN(C(=O)c1cnc2cc(F)ccc2c1O)c1ccccc1`, the results for the inhibition at 1 µg/mL in assay [4] and in [1] were 4% and -46.8%, respectively. Further, the results for the inhibition at 10 µg/mL in assay [5] and in assay [2] were 12.5% and -21.5%, respectively. Also, the values for the inhibition at 100 µg/mL in assay [6] and in assay [3] were -127% and 17.1%, respectively.
Turning to `CSc1ccc2ncc(C(=O)NCCN(C)C)c(O)c2c1`, the inhibition at 1 µg/mL was -4.33% in assay [4] and -182% in assay [1]. The inhibition at 10 µg/mL is -9.69% in assay [5] and -42.6% in assay [2]. Besides, the values for the inhibition at 100 µg/mL in assay [6] and in assay [3] were 87.7% and 98.2%, respectively.
Take `CSc1ccc2c(c1)c(O)c(C(=O)N(C)c1ccccc1)c(=O)n2C`: the inhibition in assay [7] is 14.7%; in [8] it was 11.2%; in assay [9], 29.7%. Further, the figures for the inhibition at 1 µg/mL in assay [4] and in [1] were 13.6% and 52%, respectively. For the same molecule, the values for the inhibition at 10 µg/mL in assay [5] and in [2] were 30.3% and 75.3%, respectively. For the same molecule, the inhibition at 100 µg/mL in [6] was found to be 37.8%; in assay [3] it was 79.6%.
On to `CN(C(=O)c1cnc2cc(C(F)(F)F)ccc2c1O)c1ccccc1`, for which the inhibition in assay [8] was -5.45%; in [9] it was -3.57%. The inhibition at 1 µg/mL in assay [4] is 39.8%; in assay [1], 54.7%. The inhibition at 10 µg/mL in assay [5] worked out at 6.41%; in assay [2] it was 4.11%. Further, the results for the inhibition at 100 µg/mL in [6] and in [3] were 64.9% and 93.6%, respectively.
Consider `Cc1cc(C)c2ncc(C(=O)N(C)c3ccccc3)c(O)c2c1`, for which the inhibition at 1 µg/mL in assay [1] stood at 1.84%. Besides, the inhibition at 10 µg/mL in assay [2] was found to be 12.9%. In assay [3], the inhibition at 100 µg/mL amounted to 47.1%.
As for `COc1ccc2c(O)c(C(=O)NCC(C)(C)CN(C)C)cnc2c1`, the figures for the inhibition at 1 µg/mL in assay [4] and in [1] were 48.8% and 32.6%, respectively. In addition, the inhibition at 10 µg/mL in assay [5] came out at 72.3%; in [2] it was 29.4%. The inhibition at 100 µg/mL in [6] came to 91.6%; in assay [3], 98.5%.
Turning to `COc1ccc2c(O)c(C(=O)NCCN(C)C)cnc2c1`, the inhibition at 1 µg/mL in [1] is -40.7%. Besides, the inhibition at 10 µg/mL in [2] is -15.3%. For the same molecule, in [3], the inhibition at 100 µg/mL stood at 92.8%.
As to `CN(C)CCNC(=O)c1cnc2ccccc2c1O`, the inhibition at 1 µg/mL in assay [1] is -14.4%. Also, the inhibition at 10 µg/mL in assay [2] is -6.94%. In addition, the inhibition at 100 µg/mL in assay [3] was 73.6%.
With `COc1ccc2c(O)c(C(=O)N(C)c3ccccc3)cnc2c1`, the inhibition in assay [7] turned out to be 12.1%; in assay [8], 35.7%; in assay [9], 35.7%. In addition, the figures for the inhibition at 1 µg/mL in assay [4] and in [1] were 41.3% and 36.5%, respectively. Moreover, the figures for the inhibition at 10 µg/mL in assay [5] and in assay [2] were 24.9% and 29.3%, respectively. In addition, the inhibition at 100 µg/mL was determined as 57.5% in assay [6] and 53.7% in assay [3].
Turning to `CN(C)CC(C)(C)CNC(=O)c1cnc2ccc(F)cc2c1O`, the values for the inhibition at 1 µg/mL in [4] and in assay [1] were 21.3% and -30.7%, respectively. Besides, the inhibition at 10 µg/mL in assay [5] was 17.8%; in assay [2] it was 32.9%. Besides, the figures for the inhibition at 100 µg/mL in assay [6] and in assay [3] were 70.5% and 87.4%, respectively.
As for `CSc1ccc2c(O)c(C(=O)NCCN(C)C)cnc2c1`, the inhibition at 1 µg/mL in assay [1] came to 30.3%. Moreover, the inhibition at 10 µg/mL in assay [2] amounted to 38.5%. Besides, the inhibition at 100 µg/mL in [3] amounted to 100%.
Regarding `CSc1cccc2c(O)c(C(=O)NCCN(C)C)cnc12`, the inhibition at 1 µg/mL in [1] amounted to 32%. In [2], the inhibition at 10 µg/mL is 69.1%. Moreover, the inhibition at 100 µg/mL in [3] stood at 99.9%.
On to `O=C(O)c1ccc2ncc(C(=O)Nc3cccc(Cl)c3)c(O)c2c1`, for which the inhibition at 1 µg/mL in [4] turned out to be 78.5%; in [1], 87.6%. The figures for the inhibition at 10 µg/mL in assay [5] and in assay [2] were 94.3% and 84.8%, respectively. In addition, the inhibition at 100 µg/mL was found to be 94.7% in [6] and 73.4% in assay [3].
For the molecule `Cc1cc(C)c2ncc(C(=O)NCCN(C)C)c(O)c2c1`, the inhibition at 1 µg/mL in [1] came out at 0.95%. Besides, in assay [2], the inhibition at 10 µg/mL came out at 38.5%. Besides, in assay [3], the inhibition at 100 µg/mL was determined as 99.6%.
As for `CSc1ccc2ncc(C(=O)N(C)c3ccccc3)c(O)c2c1`, the inhibition at 1 µg/mL in [4] is -47%. The inhibition at 10 µg/mL in assay [5] is -144%; in assay [2] it was -155%. For the same molecule, the inhibition at 100 µg/mL in assay [6] worked out at 65.6%; in assay [3] it was 96.3%.
For the molecule `CN(C)CCNC(=O)c1cnc2ccc([N+](=O)[O-])cc2c1O`, the inhibition at 1 µg/mL in assay [1] was determined as 41.5%. Further, the inhibition at 10 µg/mL in assay [2] is 53.2%. The inhibition at 100 µg/mL in assay [3] was 99.9%.
In the case of `CN(C)CC(C)(C)CNC(=O)c1cnc2cc(F)ccc2c1O`, in assay [1], the inhibition at 1 µg/mL worked out at 20.8%. Further, in assay [2], the inhibition at 10 µg/mL was determined as 37.2%. Besides, the inhibition at 100 µg/mL in [3] is 96.3%.
For `O=C(NCCO)c1cnc2cc(Cl)ccc2c1O`, the inhibition in assay [8] was found to be 6.06%; in assay [9], 77.7%. Further, the inhibition at 1 µg/mL in assay [4] was 21.3%; in [1], 42.5%. Moreover, the inhibition at 10 µg/mL in assay [5] stood at 29.1%; in assay [2], 49.8%. Also, the inhibition at 100 µg/mL in assay [6] stood at 53.3%; in [3], 93.8%.
Turning to `Cc1ccc2ncc(C(=O)NCCN(C)C)c(O)c2c1`, the inhibition at 1 µg/mL in assay [1] was -27.5%. Further, the inhibition at 10 µg/mL in assay [2] is -11.2%. In [3], the inhibition at 100 µg/mL was 94.9%.
With `CN(C)CCNC(=O)c1cnc2cc(F)ccc2c1O`, in assay [1], the inhibition at 1 µg/mL was -24.6%. Besides, the inhibition at 10 µg/mL in [2] is -9%. Also, the inhibition at 100 µg/mL in assay [3] was 87.2%.
As to `O=C(O)c1ccc2ncc(C(=O)Nc3ccccc3)c(O)c2c1`, the inhibition in [7] was determined as 15.2%; in assay [8], 15.5%. Further, the figures for the inhibition at 1 µg/mL in assay [4] and in assay [1] were 82.5% and 71.3%, respectively. Also, the inhibition at 10 µg/mL in assay [5] is 80.6%; in assay [2], 57.5%. The inhibition at 100 µg/mL in assay [6] was 48.5%; in assay [3], 39.8%.
`CN(C(=O)c1cnc2ccccc2c1O)c1ccccc1`: the inhibition in assay [7] is 7.59%; in assay [9] it was -1.33%. Further, the inhibition at 1 µg/mL was 17.7% in assay [4] and -7.55% in assay [1]. Also, the inhibition at 10 µg/mL in [5] came to 8.46%; in assay [2], 24.9%. Also, the values for the inhibition at 100 µg/mL in [6] and in [3] were 32.4% and -9.33%, respectively.
In the case of `CSc1cccc2c(O)c(C(=O)N(C)c3ccccc3)cnc12`, the inhibition was 2.08% in assay [7] and -9.52% in assay [9]. Besides, the inhibition at 1 µg/mL is -2.46% in assay [4] and 11.4% in [1]. The inhibition at 10 µg/mL came to 36.5% in assay [5] and 52.4% in assay [2]. For the same molecule, the inhibition at 100 µg/mL in assay [6] is 71.7%; in [3], 81.7%.
As to `CN(C)CCNC(=O)c1cnc2cc(Cl)ccc2c1O`, the inhibition at 1 µg/mL in [1] is 14%. Besides, the inhibition at 10 µg/mL in [2] amounted to 33.7%. In addition, the inhibition at 100 µg/mL in [3] is 99.9%.
`CN(C)CCNC(=O)c1cnc2ccc(Br)cc2c1O`: the inhibition at 1 µg/mL in [1] was -19.6%. In addition, the inhibition at 10 µg/mL in [2] is 31.6%. Also, in assay [3], the inhibition at 100 µg/mL stood at 99.7%.
